{
  "source": "ChEMBL document CHEMBL5030505",
  "about": "“Assessment of NR4A Ligands That Directly Bind and Modulate the Orphan Nuclear Receptor Nurr1” (J Med Chem, 2020)",
  "type_in_all_cases": "cell-based",
  "key": {"HEK293T": {"tested_on": "HEK293T", "test": "Modulation of Gal4-fused VP16 expressed in HEK293T cells co-transfected with UAS repoter gene assessed as decrease in luciferase activity at 12.5 to 50 uM incubated for 18 hrs by luciferase reporter gene assay", "settings": "Human alphaherpesvirus 2, filed as modulator, dose 12.5-50 µM", "summary_of_the_method": "(§1)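 Cells in 10-cm dishes were transfected with Gal4-VP16 expression plasmid (2 μg) plus 5xUAS-luciferase reporter (2 μg) for 18 h. They were replated at 10,000 cells/well for 4 h, then given ligand or vehicle (water, ethanol or DMSO) in quadruplicate for 18 h. Luciferase was read with Britelite Plus. Fold change is versus vehicle-treated cells, with one-way ANOVA versus vehicle.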"}, "[1]": {"molecular_target": "Nuclear receptor subfamily 4 group A member 2 (Homo sapiens) (UniProt P43354)", "sequence (P43354 whole entry)": "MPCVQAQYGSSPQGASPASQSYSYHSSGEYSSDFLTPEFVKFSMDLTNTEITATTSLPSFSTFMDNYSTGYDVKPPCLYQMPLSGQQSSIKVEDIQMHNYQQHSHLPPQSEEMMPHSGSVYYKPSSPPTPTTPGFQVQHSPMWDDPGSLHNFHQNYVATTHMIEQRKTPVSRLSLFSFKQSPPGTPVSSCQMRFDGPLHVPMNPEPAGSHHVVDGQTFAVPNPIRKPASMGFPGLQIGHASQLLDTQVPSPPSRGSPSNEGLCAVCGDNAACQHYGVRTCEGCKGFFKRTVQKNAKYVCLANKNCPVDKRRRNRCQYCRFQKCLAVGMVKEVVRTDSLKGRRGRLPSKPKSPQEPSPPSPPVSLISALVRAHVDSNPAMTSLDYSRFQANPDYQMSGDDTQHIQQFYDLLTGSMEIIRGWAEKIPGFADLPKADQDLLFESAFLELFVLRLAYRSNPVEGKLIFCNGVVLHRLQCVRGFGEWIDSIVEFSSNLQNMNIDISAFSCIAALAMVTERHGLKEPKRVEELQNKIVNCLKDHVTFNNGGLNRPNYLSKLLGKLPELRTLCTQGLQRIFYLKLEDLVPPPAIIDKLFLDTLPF", "test": "Modulation of full length human Nurr1 expressed in HEK293T cells co-transfected with RXRalpha and luciferase reporter plasmid harboring NurRE response element assessed as decrease in luciferase activity at 12.5 to 50 uM incubated for 18 hrs by luciferase reporter gene assay", "settings": "filed as modulator, dose 12.5-50 µM", "summary_of_the_method": "(§2)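 Full-length Nurr1 plasmid, alone (2 μg) or 1 μg plus full-length RXRα (1 μg), cotransfected with 3xNBRE- or 3xNurRE-luciferase reporter (6 μg) using Lipofectamine 2000, 18 h. Cells replated at 10,000/well for 4 h. Four ligand concentrations, or vehicle (water, ethanol or DMSO), added in quadruplicate for 18 h. Luciferase read. Fold change vs vehicle, mean ± s.e.m., one-way ANOVA vs vehicle.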"}, "[2]": {"molecular_target": "Nuclear receptor subfamily 4 group A member 2 (Homo sapiens) (UniProt P43354)", "test": "Modulation of full length human Nurr1 expressed in SKNBE(2) cells co-transfected with luciferase reporter plasmid harboring NBRE response element assessed as decrease in luciferase activity at 12.5 to 50 uM incubated for 18 hrs by luciferase reporter gene assay", "settings": "SKNBE2, filed as modulator, dose 12.5-50 µM", "summary_of_the_method": "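Transfection of SK-N-BE(2)-C cells (1:1 EMEM/F12, 10% FBS, 37°C, 5% CO2) used full-length Nurr1 alone (2 μg, no RXRα) with 3xNBRE- or 3xNurRE-luciferase reporter (6 μg) for 18 h. Cells were replated at 10,000/well for 4 h, then exposed to ligand or vehicle in quadruplicate for 18 h. Luminescence was expressed as fold over vehicle, as mean ± s.e.m. (n=4) from 2 independent experiments, one-way ANOVA against vehicle.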"}, "[3]": {"molecular_target": "Nuclear receptor subfamily 4 group A member 2 (Homo sapiens) (UniProt P43354)", "test": "Modulation of full length human Nurr1 expressed in PC12 cells co-transfected with luciferase reporter plasmid harboring NBRE response element at 12.5 to 50 uM incubated for 18 hrs by luciferase reporter gene assay", "settings": "PC-12, dose 12.5-50 µM", "summary_of_the_method": "(§3)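 Here PC12 cells (FK-12 medium, 15% horse serum, 2.5% FBS, 37°C, 5% CO2) received full-length Nurr1 (2 μg) without RXRα, plus 3xNBRE- or 3xNurRE-luciferase reporter (6 μg), for 18 h. Cells were replated at 10,000/well for 4 h, then treated with ligand or vehicle in quadruplicate for 18 h. Luciferase luminescence was normalized to vehicle-treated cells. Results are mean ± s.e.m. (n=4) from 2 independent experiments, with one-way ANOVA against vehicle.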"}, "[4]": {"molecular_target": "Nuclear receptor subfamily 4 group A member 2 (Homo sapiens) (UniProt P43354)", "test": "Modulation of full length human Nurr1 expressed in SKNBE(2) cells co-transfected with RXRalpha and luciferase reporter plasmid harboring NBRE response element assessed as increase in luciferase activity at 12.5 to 50 uM incubated for 18 hrs by luciferase reporter gene assay", "settings": "SKNBE2, filed as modulator, dose 12.5-50 µM", "summary_of_the_method": "(§4)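 SK-N-BE(2)-C cells were kept in 1:1 EMEM/F12 with 10% FBS at 37°C and 5% CO2. They were cotransfected with full-length Nurr1 (1 μg), full-length RXRα (1 μg) and 3xNBRE- or 3xNurRE-luc reporter (6 μg) for 18 h, replated at 10,000 cells/well for 4 h, and then treated with ligand or vehicle in quadruplicate for 18 h. The readout was luciferase luminescence as fold over vehicle, reported as mean ± s.e.m. (n=4) from 2 independent experiments, one-way ANOVA.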"}, "SKNBE2": {"tested_on": "SKNBE2", "test": "Modulation of Gal4-fused VP16 expressed in SKNBE(2) cells co-transfected with UAS repoter gene assessed as decrease in luciferase activity at 12.5 to 50 uM incubated for 18 hrs by luciferase reporter gene assay", "settings": "Human alphaherpesvirus 2, filed as modulator, dose 12.5-50 µM", "summary_of_the_method": "as §1"}, "PC-12 [5]": {"tested_on": "PC-12", "test": "Modulation of Gal4-fused VP16 expressed in PC12 cells co-transfected with UAS repoter gene assessed as decrease in luciferase activity at 12.5 to 50 uM incubated for 18 hrs by luciferase reporter gene assay", "settings": "Human alphaherpesvirus 2, filed as modulator, dose 12.5-50 µM", "summary_of_the_method": "as §1"}, "[6]": {"molecular_target": "Nuclear receptor subfamily 4 group A member 2 (Homo sapiens) (UniProt P43354)", "test": "Modulation of full length human Nurr1 expressed in HEK293T cells co-transfected with RXRalpha and luciferase reporter plasmid harboring NBRE response element assessed as decrease in luciferase activity at 12.5 to 50 uM incubated for 18 hrs by luciferase reporter gene assay", "settings": "filed as modulator, dose 12.5-50 µM", "summary_of_the_method": "as §2"}, "[7]": {"molecular_target": "Nuclear receptor subfamily 4 group A member 2 (Homo sapiens) (UniProt P43354)", "test": "Modulation of full length human Nurr1 expressed in HEK293T cells co-transfected with RXRalpha and luciferase reporter plasmid harboring NBRE response element assessed as increase in luciferase activity at 12.5 to 50 uM incubated for 18 hrs by luciferase reporter gene assay", "settings": "filed as modulator, dose 12.5-50 µM", "summary_of_the_method": "as §2"}, "PC-12 [8]": {"tested_on": "PC-12", "test": "Cytotoxicity in rat PC-12 cells assessed as reduction in cell viability at 12.5 to 50 uM incubated for 18 hrs by Cell Titer-Glo assay", "settings": "pc-12, 18 h, dose 12.5-50 µM", "summary_of_the_method": "(§5)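 Cells seeded at 1.5 million per 10-cm dish. Next day they were replated at 10,000 cells/well and rested 4 h. Ligand or vehicle (water, ethanol or DMSO, by ligand) was added in dose-response format in quadruplicate. After 18 h, viability was read by CellTiter-Glo luminescence. Data are mean ± s.e.m., generally representative of 2 independent experiments. One-way ANOVA versus vehicle.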"}, "[9]": {"molecular_target": "Nuclear receptor subfamily 4 group A member 2 (Homo sapiens) (UniProt P43354)", "test": "Modulation of full length human Nurr1 expressed in PC12 cells co-transfected with luciferase reporter plasmid harboring NurRE response element at 12.5 to 50 uM incubated for 18 hrs by luciferase reporter gene assay", "settings": "PC-12, dose 12.5-50 µM", "summary_of_the_method": "as §3"}, "[10]": {"molecular_target": "Nuclear receptor subfamily 4 group A member 2 (Homo sapiens) (UniProt P43354)", "test": "Modulation of full length human Nurr1 expressed in HEK293T cells co-transfected with luciferase reporter plasmid harboring NBRE response element assessed as decrease in luciferase activity at 12.5 to 50 uM incubated for 18 hrs by luciferase reporter gene assay", "settings": "filed as modulator, dose 12.5-50 µM", "summary_of_the_method": "as §2"}, "[11]": {"molecular_target": "Nuclear receptor subfamily 4 group A member 2 (Homo sapiens) (UniProt P43354)", "test": "Modulation of full length human Nurr1 expressed in SKNBE(2) cells co-transfected with luciferase reporter plasmid harboring NurRE response element assessed as decrease in luciferase activity at 12.5 to 50 uM incubated for 18 hrs by luciferase reporter gene assay", "settings": "SKNBE2, filed as modulator, dose 12.5-50 µM"}, "HEK-293T": {"tested_on": "HEK-293T", "test": "Cytotoxicity in human HEK293T cells assessed as reduction in cell viability at 12.5 to 50 uM incubated for 18 hrs by Cell Titer-Glo assay", "settings": "dose 12.5-50 µM", "summary_of_the_method": "as §5"}, "[12]": {"molecular_target": "Nuclear receptor subfamily 4 group A member 2 (Homo sapiens) (UniProt P43354)", "test": "Modulation of full length human Nurr1 expressed in SKNBE(2) cells co-transfected with RXRalpha and luciferase reporter plasmid harboring NBRE response element assessed as decrease in luciferase activity at 12.5 to 50 uM incubated for 18 hrs by luciferase reporter gene assay", "settings": "SKNBE2, filed as modulator, dose 12.5-50 µM", "summary_of_the_method": "as §4"}, "SK-N-BE(2)": {"tested_on": "SK-N-BE(2)", "test": "Cytotoxicity in human SKNBE2 cells assessed as reduction in cell viability at 12.5 to 50 uM incubated for 18 hrs by Cell Titer-Glo assay", "settings": "dose 12.5-50 µM", "summary_of_the_method": "as §5"}, "[13]": {"molecular_target": "Nuclear receptor subfamily 4 group A member 2 (Homo sapiens) (UniProt P43354)", "test": "Modulation of full length human Nurr1 expressed in HEK293T cells co-transfected with luciferase reporter plasmid harboring NurRE response element assessed as decrease in luciferase activity at 12.5 to 50 uM incubated for 18 hrs by luciferase reporter gene assay", "settings": "filed as modulator, dose 12.5-50 µM", "summary_of_the_method": "as §2"}, "[14]": {"molecular_target": "Nuclear receptor subfamily 4 group A member 2 (Homo sapiens) (UniProt P43354)", "test": "Modulation of full length human Nurr1 expressed in SKNBE(2) cells co-transfected with RXRalpha and luciferase reporter plasmid harboring NurRE response element assessed as decrease in luciferase activity at 12.5 to 50 uM incubated for 18 hrs by luciferase reporter gene assay", "settings": "SKNBE2, filed as modulator, dose 12.5-50 µM", "summary_of_the_method": "as §4"}, "[15]": {"molecular_target": "Nuclear receptor subfamily 4 group A member 2 (Homo sapiens) (UniProt P43354)", "test": "Modulation of full length human Nurr1 expressed in PC12 cells co-transfected with RXRalpha and luciferase reporter plasmid harboring NurRE response element at 12.5 to 50 uM incubated for 18 hrs by luciferase reporter gene assay", "settings": "PC-12, dose 12.5-50 µM", "summary_of_the_method": "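PC12 cells were grown at 37°C and 5% CO2 in […] medium with 15% horse serum and 2.5% FBS. They were transfected with full-length Nurr1 (1 μg) plus full-length RXRα (1 μg) and 3xNBRE- or 3xNurRE-luciferase reporter (6 μg) for 18 h, then replated at 10,000 cells/well for 4 h. Ligand or vehicle (water, ethanol or DMSO) was added in quadruplicate for 18 h. Luminescence was read as fold change over vehicle. Results are mean ± s.e.m., n=4, from 2 independent experiments, analysed by one-way ANOVA against vehicle.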"}},
  "note": "Activity calls are given as the source filed them. The calls are words filed in the database; no cut-off is given here.",
  "data": [
    {"compound": "Clc1ccc(C(c2c[nH]c3ccccc23)c2c[nH]c3ccccc23)cc1", "values": [
      {"measurement": "Activity", "setting": "HEK293T", "result": "Active"},
      {"measurement": "Activity", "setting": "[1]", "result": "Active"},
      {"measurement": "Activity", "setting": "[2]", "result": "Active"},
      {"measurement": "Activity", "setting": "[3]", "result": "inactive"},
      {"measurement": "Activity", "setting": "[4]", "result": "Active"},
      {"measurement": "Activity", "setting": "SKNBE2", "result": "Active"},
      {"measurement": "Activity", "setting": "PC-12 [5]", "result": "Active"},
      {"measurement": "Activity", "setting": "[6]", "result": "Active"},
      {"measurement": "Activity", "setting": "[7]", "result": "Active"},
      {"measurement": "Activity", "setting": "PC-12 [8]", "result": "Toxic"},
      {"measurement": "Activity", "setting": "[9]", "result": "inactive"},
      {"measurement": "Activity", "setting": "[10]", "result": "Active"},
      {"measurement": "Activity", "setting": "[11]", "result": "Active"},
      {"measurement": "Activity", "setting": "HEK-293T", "result": "Toxic"},
      {"measurement": "Activity", "setting": "[12]", "result": "Active"},
      {"measurement": "Activity", "setting": "SK-N-BE(2)", "result": "Toxic"},
      {"measurement": "Activity", "setting": "[13]", "result": "Active"},
      {"measurement": "Activity", "setting": "[14]", "result": "Active"},
      {"measurement": "Activity", "setting": "[15]", "result": "inactive"}
    ]}
  ]
}
